An excerpt weighted towards active compounds, which were near 2.2% of everything screened.
14-3-3 Bad inh: inhibitors of 14-3-3 zeta/Bad binding, primary screen, biochemical, TR-FRET, bovine 14-3-3 zeta; 14-3-3 protein zeta/delta (Bos taurus), P63103; TR-FRET 14-3-3zeta/Dy647-pBad peptide displacement, 1 h; inhibition, % at 21.7 µM; 220,000 compounds, 0.71% hits; AID 781, 2007;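 active = inhibition above about 70%, limit read from the data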;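 note: 0% = full 14-3-3 plus peptide FRET controls and 100% = background without 14-3-3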
Target sequence (P63103 whole entry, looked up): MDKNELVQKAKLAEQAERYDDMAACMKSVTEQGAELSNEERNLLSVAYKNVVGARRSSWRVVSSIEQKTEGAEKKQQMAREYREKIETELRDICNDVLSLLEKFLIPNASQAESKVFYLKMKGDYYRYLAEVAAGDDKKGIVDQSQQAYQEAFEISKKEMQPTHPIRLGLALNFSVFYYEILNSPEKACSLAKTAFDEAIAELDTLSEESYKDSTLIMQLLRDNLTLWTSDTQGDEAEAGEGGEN
Runt-CBFb FRET: inhibitors of RUNX1 Runt–CBFb binding, primary screen, biochemical, FRET, Cerulean-Runt, Venus-CBFb, uHTS. inhibition, % at 20 µM. Runt-related transcription factor 1 (Homo sapiens) + Core-binding factor subunit beta …. 220,000 compounds, 0.46% hits. Cerulean-Runt/Venus-CBFb FRET ratio 530/480, 1 h. AID 1496, 2009;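 active = inhibition over about 50% at 20 µM in the single-dose screen, limit read from the data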;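 note: 0% = DMSO wells and 100% = excess unlabeled CBFb competitor control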
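Schedule: protein complex preformed 1 h, compound exposure 1 h, room temperature, dark; test system: Cerulean-labeled Runt domain protein; amount: 100 nM per protein; buffer or medium: Tris 50 mM pH 7.5, KCl, K2SO4, 0.01% BSA; read-out: loss of energy transfer signal; detection: FRET fluorescence; controls: 5 µM unlabeled CBFb as full-inhibition high control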
Runt-SMMHC FRET: inhibitors of RUNX1 Runt–CBFb-SMMHC binding, primary screen, biochemical, FRET, Cerulean-Runt, Venus-CBFb-SMMHC, uHTS | Runt-related transcription factor 1 (Homo sapiens) + Core-binding factor subunit beta … | Cerulean-Runt/Venus-CBFb-SMMHC FRET ratio 530/480, 1 h | inhibition, % at 20 µM | 220,000 compounds, 0.74% hits | AID 1434, 2008;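 active = mean inhibition across duplicate retests at 20 µM reaching about 50%, limit read from the data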;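 note: 0% = DMSO wells and 100% = wells with excess untagged CBFb-SMMHC; inhibitors lower the FRET ratio by blocking Runt binding to CBFb-SMMHC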
RanGTP-Imp inh: inhibitors of RanGTP-importin-beta interaction, primary screen, biochemical, FRET, CFP-Ran, YFP-importin-beta, homogeneous. 300,000 compounds, 1.1% hits. inhibition, % (no concentration beside the values). cell-free CFP-Ran/YFP-importin-beta FRET ratio;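 active = more than half of the replicate wells show a fall in the fluorescence ratio signal beyond about 16%, limit read from the data, passing the limit was not always enough; inconclusive = exactly half of the replicate wells pass the set limit; inactive = fewer than half of replicates pass the limit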;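 note: 0% = DMSO wells and 100% = Ran loaded with GDP instead of GTP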
Tb hexokinase: Trypanosoma brucei hexokinase 1 inhibitors, primary screen, biochemical, G6PDH-coupled NADH absorbance, MLSCN library; hexokinase 1 [Trypanosoma brucei]; recombinant TbHK1, G6PDH-coupled NADH A340; inhibition, % at 10 µM; 220,000 compounds, 0.11% hits;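 active = inhibition of 50% or more in the single-dose primary screen; inactive = inhibition below 50%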
Hck-Nef inh: inhibitors of Nef-activated human Hck kinase, primary screen, biochemical, Z-Lyte FRET, 384-well, Hck-YEEI; Recombinant Hck-YEEI plus Nef, Z-Lyte FRET kinase assay; inhibition, % at 20 µM; 220,000 compounds, 0.68% hits; AID 463187, 2010;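 active = Hck-Nef kinase inhibition above about 50%, limit read from the data; inactive = inhibition below that limit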;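 note: 0% = DMSO with Hck plus Nef and 100% = Hck alone without Nef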
YIC counter: YIC intramolecular FRET probe signal interference, dose response, counter-screen for RanGTP-importin-beta inhibitor project, biochemical, fluorescence FRET; Purified YIC probe, intramolecular FRET ratio YFP/CFP; 1,000 compounds, 40% hits; shares compounds with RanGTP-Imp inh; IC50, µM;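 active = fitted half-maximal inhibitory concentration no more than tenfold above the top dose tested; inconclusive = flat fit with 30 to 70% activity, or poor fit; inactive = half-maximal concentration beyond tenfold above the top dose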
Active calls of the source: *; u = inconclusive; x = no result given.

SMILES | 14-3-3 Bad inh | Runt-CBFb FRET | Runt-SMMHC FRET | RanGTP-Imp inh | Tb hexokinase | Hck-Nef inh | YIC counter
O=C(/C=C/c1ccccc1)Nc1nnc(-c2ccco2)o1 | 0 | 0 | 0 | 1 | -17 | 10 | x
COc1cc(C2C3CN(C)CC=C3C(C#N)=C(N)C2(C#N)C#N)ccc1OC(C)C (stereo not given) | -10 | 88* | 39 | 39* | -4 | 6 | 3.3*
Cc1c(NC2=CC(=O)CCC2)c(=O)n(-c2ccccc2)n1C | -6 | 2 | 3 | 18* | -4 | -2 | >50
O=C(NCCc1ccc(F)cc1)c1cc(-c2ccncc2)nc2ccccc12 | -16 | -2 | -1 | 5 | -10 | 21 | x
CCC(=O)Nc1nc(-c2ccc3c(c2)OCCO3)cs1 | 6 | -1 | -1 | 7 | -1 | 3 | x
O=C(NNC(=S)NC(=O)c1ccccc1[N+](=O)[O-])c1ccccc1O | -16 | 4 | 1 | 19* | -9 | 23 | >50
Cc1c(/C=N\NC(=O)C2COc3ccccc3O2)c2ccccc2n1C (stereo not given) | 1 | 0 | -4 | 23* | -30 | 3 | >50
CC(C)Sc1nc2ccccc2[nH]1 | -19 | -1 | -3 | -2 | 0 | 17 | x
NC(=O)N/N=C/c1ccccc1OC(=O)c1cc2ccccc2oc1=O | x | x | x | 18* | x | x | >50
CCCn1c(C(C)NC(=O)c2ccccc2)nc2ccccc21 (stereo not given) | -6 | -1 | 1 | 0 | -7 | 1 | x
CCOC(=O)c1c(N)n(CCOC(=O)c2cccs2)c2nc3ccccc3nc12 | 8 | 45 | 109* | 23* | -12 | 28 | 37*
O=C(NNc1c2ccccc2nc2ccccc12)C(O)c1ccccc1 (stereo not given) | -4 | 9 | 14 | 34* | -12 | 23 | >50
Cc1ccc(Nc2nc(N)[nH]c(=O)c2N=O)cc1 | 5 | 2 | 41 | 29* | -37 | 7 | 19*
CN(C)c1cc(-c2ccc([N+](=O)[O-])cc2)oc(=O)c1Cl | -1 | 1 | -29 | 0 | -10 | 2 | x
COc1ccc(NC(=O)CSCC(=O)NC2(C)CCS(=O)(=O)C2)cc1 (stereo not given) | x | x | x | 3 | x | x | x
CC(C)COc1ccc(C(=O)OCC(=O)N(C)CC(=O)Nc2ccc(F)cc2)cc1 | x | x | x | 1 | x | x | x
CC1(C)Cc2c(sc(NC(=O)C(=O)N3CCCC3)c2C#N)CO1 | x | x | x | 1 | x | x | x
CCCn1c(O)c(C=Nc2ccccc2)sc1=S | -9 | 21 | 49 | 27* | -2 | 12 | 12*
COc1ccc(OC)c(Nc2c3ccccc3nc3ccccc23)c1 | x | x | x | 32* | x | x | >50
NC(=S)N/N=C/c1ccccc1OC(=O)c1cc2ccccc2oc1=O | x | x | x | 6 | x | x | x
O=C(CCN1C(=O)COc2ccccc21)N1CCCCC1 | -3 | 1 | 3 | 24* | -4 | 1 | >50
CC(C)CN(Cc1c(O)ccc2ccccc12)CC(C)C | -1 | 8 | -2 | 20* | 9 | -4 | >50
N#C/C(=C/c1ccc(O)c(O)c1)c1nc2ccccc2[nH]1 | x | x | x | 39* | x | x | 3.9*
CSc1cccc(NC(=O)CCCOc2ccc(Cl)cc2Cl)c1 | 4 | -3 | 1 | 1 | -3 | -13 | x
Cc1cc(C(=O)Nc2ccccc2C(=O)O)c(C)o1 | x | x | x | -4 | x | x | x
CCOC(=O)Cc1csc(NC(=S)NC(=O)C(C)(C)C)n1 | -4 | -1 | 1 | 0 | -26 | -2 | x

Compound activity: PubChem, several laboratories
